Test results: ChEMBL document CHEMBL4049426, “Identification of the Clinical Candidate (R)-(1-(4-Fluorophenyl)-6-((1-methyl-1H-pyrazol-4-yl)sulfonyl)-4,4a,5,6,7,8-hexahydro-1H-pyrazolo[3,4-g]isoquinolin-4a-yl)(4-(trifluoromethyl)pyridin-2-yl)methanone (CORT125134): A Selective Glucocorticoid Receptor (GR) Antagonist” (J Med Chem, 2017); call rule not given here

Legend:
progesterone receptor = target: T1, progesterone receptor (Homo sapiens, UniProt P06401); experiment: Inhibition of radioligand binding to progesterone receptor (unknown origin) at 1 uM relative to control
T1 sequence (P06401 whole entry): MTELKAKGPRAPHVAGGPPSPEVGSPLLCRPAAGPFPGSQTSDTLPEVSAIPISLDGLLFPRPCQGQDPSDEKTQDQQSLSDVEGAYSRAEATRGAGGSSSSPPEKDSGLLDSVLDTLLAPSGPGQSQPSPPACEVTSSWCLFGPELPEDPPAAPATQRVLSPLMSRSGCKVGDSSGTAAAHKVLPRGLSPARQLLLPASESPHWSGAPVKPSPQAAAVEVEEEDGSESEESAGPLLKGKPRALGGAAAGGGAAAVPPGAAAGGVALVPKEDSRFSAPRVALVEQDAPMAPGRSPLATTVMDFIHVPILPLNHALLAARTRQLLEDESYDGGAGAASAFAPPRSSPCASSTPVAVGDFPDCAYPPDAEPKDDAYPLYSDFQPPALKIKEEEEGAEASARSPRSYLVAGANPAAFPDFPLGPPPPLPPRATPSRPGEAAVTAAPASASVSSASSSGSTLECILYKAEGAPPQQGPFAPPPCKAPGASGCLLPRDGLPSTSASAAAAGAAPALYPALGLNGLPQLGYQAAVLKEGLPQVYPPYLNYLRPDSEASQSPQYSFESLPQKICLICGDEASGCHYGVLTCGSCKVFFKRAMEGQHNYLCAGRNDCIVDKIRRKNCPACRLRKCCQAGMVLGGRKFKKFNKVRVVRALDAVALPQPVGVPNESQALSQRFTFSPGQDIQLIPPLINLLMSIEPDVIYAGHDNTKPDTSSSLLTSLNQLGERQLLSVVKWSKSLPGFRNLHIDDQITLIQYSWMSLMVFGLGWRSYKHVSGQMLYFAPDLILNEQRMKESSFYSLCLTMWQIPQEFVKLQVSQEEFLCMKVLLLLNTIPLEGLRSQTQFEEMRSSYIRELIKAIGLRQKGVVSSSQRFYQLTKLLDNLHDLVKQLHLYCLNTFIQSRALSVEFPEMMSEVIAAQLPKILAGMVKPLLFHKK

Cytochrome P450 2C9 [1] = target: T2, Cytochrome P450 2C9 (Homo sapiens, UniProt P11712); experiment: Time-dependent inhibition of CYP2C9 (unknown origin); format: ADME
T2 sequence (P11712 whole entry): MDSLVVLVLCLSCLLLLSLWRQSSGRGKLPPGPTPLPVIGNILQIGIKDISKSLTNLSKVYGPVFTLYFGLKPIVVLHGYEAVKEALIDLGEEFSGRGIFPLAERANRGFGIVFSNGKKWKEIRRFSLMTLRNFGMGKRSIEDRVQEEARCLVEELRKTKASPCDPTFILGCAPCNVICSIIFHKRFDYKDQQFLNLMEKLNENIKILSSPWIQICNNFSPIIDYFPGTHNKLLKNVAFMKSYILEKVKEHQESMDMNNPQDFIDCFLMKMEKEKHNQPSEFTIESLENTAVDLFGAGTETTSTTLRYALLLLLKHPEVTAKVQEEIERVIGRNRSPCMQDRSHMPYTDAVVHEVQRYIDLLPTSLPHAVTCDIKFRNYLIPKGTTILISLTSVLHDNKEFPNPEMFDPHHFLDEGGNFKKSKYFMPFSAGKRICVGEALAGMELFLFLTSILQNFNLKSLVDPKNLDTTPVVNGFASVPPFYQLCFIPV

[2] = AUC in Sprague-Dawley CD-1 rat plasma at 5 mg/kg, po administered through gavage measured up to 24 hrs by LC/MS analysis; format: ADME, organism-based; parameters: dose 5 mg/kg, time < 24 hr, route oral
In short: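 Jugular-catheterized male Sprague Dawley CD-1 rats (220-250g). Oral arm: five rats, 5mg/kg gavage, 1mg/mL in DMSO:0.5% methylcellulose 10:90, 5mL/kg, sampled pre-dose and 0.25-24 h. i.v. arm: three rats, 1mg/kg, 0.5mg/mL in DMSO:PEG400:propylene glycol 10:45:45, sampled pre-dose and 0.08-24 h. Plasma by LC/MS.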

Cytochrome P450 2C9 [3] = target: T2, Cytochrome P450 2C9; experiment: Inhibition of CYP2C9 (unknown origin); format: ADME
Cytochrome P450 2B6 = target: T3, Cytochrome P450 2B6 (Homo sapiens, UniProt P20813); experiment: Inhibition of CYP2B6 (unknown origin); format: ADME
T3 sequence (P20813 whole entry): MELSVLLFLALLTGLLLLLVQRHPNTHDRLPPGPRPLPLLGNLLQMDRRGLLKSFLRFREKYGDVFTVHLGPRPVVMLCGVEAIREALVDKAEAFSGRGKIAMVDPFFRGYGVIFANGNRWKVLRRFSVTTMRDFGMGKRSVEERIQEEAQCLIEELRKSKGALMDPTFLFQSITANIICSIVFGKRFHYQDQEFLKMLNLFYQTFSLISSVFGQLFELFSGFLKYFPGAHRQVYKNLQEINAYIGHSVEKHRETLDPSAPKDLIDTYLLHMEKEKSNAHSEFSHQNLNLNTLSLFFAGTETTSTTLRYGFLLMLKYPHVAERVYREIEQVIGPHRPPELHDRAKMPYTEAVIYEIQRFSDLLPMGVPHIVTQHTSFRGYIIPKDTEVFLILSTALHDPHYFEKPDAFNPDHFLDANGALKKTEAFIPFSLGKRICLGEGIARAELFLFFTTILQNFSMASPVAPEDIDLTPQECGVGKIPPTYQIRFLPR

Cytochrome P450 2C19 = Cytochrome P450 2C19 (Homo sapiens, UniProt P33261); experiment: Time-dependent inhibition of CYP2C19 (unknown origin); format: ADME
Cytochrome P450 2C19, sequence (P33261 whole entry): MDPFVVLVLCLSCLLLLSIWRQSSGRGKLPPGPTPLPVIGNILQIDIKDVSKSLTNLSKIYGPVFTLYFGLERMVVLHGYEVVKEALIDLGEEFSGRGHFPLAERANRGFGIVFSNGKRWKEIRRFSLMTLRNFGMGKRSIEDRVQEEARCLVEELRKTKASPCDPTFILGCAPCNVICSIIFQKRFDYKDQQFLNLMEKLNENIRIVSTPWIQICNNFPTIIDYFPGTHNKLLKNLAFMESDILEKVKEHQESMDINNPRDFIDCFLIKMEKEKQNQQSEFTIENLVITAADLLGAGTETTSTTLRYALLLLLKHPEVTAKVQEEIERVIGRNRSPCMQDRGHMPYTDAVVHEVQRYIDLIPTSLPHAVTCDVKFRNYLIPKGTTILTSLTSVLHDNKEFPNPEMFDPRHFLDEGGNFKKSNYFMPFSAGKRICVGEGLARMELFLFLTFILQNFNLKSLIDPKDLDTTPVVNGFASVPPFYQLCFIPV

Glucocorticoid receptor = target: T4, Glucocorticoid receptor (Canis lupus familiaris, UniProt A0A8C0QLS2); experiment: (§1) Antagonist activity at dog glucocorticoid receptor in primary hepatocytes assessed as dexamethasone-induced tyrosine amino transferase activity preincubated for 30 mins followed by dexamethasone addition measured after 20 hrs; format: cell-based
T4 sequence (A0A8C0QLS2 whole entry): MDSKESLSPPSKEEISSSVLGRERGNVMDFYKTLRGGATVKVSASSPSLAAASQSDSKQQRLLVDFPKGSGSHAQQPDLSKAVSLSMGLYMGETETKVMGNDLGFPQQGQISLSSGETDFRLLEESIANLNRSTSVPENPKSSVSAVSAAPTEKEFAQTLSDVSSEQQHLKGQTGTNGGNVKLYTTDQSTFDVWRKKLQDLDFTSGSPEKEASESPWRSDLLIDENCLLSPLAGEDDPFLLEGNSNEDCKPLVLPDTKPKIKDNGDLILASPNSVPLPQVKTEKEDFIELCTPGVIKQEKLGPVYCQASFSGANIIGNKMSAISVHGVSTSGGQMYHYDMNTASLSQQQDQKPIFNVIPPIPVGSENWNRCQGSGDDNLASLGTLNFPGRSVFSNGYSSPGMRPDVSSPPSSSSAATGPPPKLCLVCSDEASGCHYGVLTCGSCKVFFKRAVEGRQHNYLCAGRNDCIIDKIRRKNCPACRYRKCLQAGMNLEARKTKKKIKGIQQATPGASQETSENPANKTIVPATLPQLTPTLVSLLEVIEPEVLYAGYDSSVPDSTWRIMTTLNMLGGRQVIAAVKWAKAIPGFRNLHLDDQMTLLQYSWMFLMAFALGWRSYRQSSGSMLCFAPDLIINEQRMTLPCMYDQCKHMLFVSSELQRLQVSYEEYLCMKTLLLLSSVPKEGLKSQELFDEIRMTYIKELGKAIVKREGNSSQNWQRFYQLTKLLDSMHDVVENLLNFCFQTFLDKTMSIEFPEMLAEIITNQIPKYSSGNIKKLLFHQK

[4] = target: T5, Glucocorticoid receptor (Canis lupus familiaris) (UniProt A0A8C0QLS2); experiment: as §1; format: cell-based
T5 sequence (whole entry): T4 sequence (A0A8C0QLS2 whole entry)

Cytochrome P450 2D6 = Cytochrome P450 2D6 (Homo sapiens, UniProt P10635); experiment: Time-dependent inhibition of CYP2D6 (unknown origin); format: ADME
Cytochrome P450 2D6, sequence (P10635 whole entry): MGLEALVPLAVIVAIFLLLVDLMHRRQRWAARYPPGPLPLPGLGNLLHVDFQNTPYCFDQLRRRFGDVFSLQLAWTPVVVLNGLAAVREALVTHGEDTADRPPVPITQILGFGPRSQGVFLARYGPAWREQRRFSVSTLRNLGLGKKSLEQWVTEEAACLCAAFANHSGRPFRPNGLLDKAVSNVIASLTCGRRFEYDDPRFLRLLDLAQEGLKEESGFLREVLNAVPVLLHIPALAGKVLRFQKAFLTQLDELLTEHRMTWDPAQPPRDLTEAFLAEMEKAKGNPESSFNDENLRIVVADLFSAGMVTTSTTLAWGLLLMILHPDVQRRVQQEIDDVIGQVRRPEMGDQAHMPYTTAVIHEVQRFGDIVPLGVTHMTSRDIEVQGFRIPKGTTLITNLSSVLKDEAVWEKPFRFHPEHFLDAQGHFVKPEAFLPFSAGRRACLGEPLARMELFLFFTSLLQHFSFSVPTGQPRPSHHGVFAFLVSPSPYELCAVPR

Cytochrome P450 3A4 [5] = target: T6, Cytochrome P450 3A4 (Homo sapiens, UniProt P08684); experiment: Induction of CYP3A4 in human hepatocytes; format: ADME, cell-based
T6 sequence (P08684 whole entry): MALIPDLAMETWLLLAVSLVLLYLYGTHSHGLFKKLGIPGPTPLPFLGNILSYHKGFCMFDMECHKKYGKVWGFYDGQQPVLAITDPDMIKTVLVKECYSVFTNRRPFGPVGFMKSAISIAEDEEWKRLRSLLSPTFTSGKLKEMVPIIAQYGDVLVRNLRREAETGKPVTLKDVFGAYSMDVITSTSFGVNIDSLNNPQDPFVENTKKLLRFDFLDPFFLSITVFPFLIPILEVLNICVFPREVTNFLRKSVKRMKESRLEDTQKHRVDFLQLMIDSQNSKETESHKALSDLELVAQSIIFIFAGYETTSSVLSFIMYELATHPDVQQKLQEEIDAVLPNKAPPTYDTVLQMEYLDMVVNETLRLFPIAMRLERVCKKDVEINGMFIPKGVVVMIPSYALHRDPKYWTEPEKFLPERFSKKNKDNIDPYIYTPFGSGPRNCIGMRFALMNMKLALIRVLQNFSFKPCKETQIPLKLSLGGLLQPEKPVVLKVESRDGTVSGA

Cytochrome P450 3A4 [6] = target: T6, Cytochrome P450 3A4; experiment: Inhibition of CYP3A4 (unknown origin); format: ADME

Cn1cc(S(=O)(=O)N2CCC3=Cc4c(cnn4-c4ccc(F)cc4)C[C@]3(C(=O)c3cc(C(F)(F)F)ccn3)C2)cn1 [RELACORILANT]
inhibition at 1 µM (progesterone receptor): < 10%
TDI (Cytochrome P450 2C9 [1]): Not Active
AUC at 24 h [2]: 1550 ng·h/mL
IC50 (Cytochrome P450 2C9 [3]): 2000 nM
IC50 (Cytochrome P450 2B6): > 10000 nM
TDI (Cytochrome P450 2C19): Not Active
Ki (Glucocorticoid receptor): > 10000 nM
Imax [4]: 31%
TDI (Cytochrome P450 2D6): Not Active
Activity (Cytochrome P450 3A4 [5]): Not Active
IC50 (Cytochrome P450 3A4 [6]): 1300 nM
